{
  "source": "ChEMBL document CHEMBL3407373",
  "about": "“Design, synthesis and evaluation of a novel class of glucosamine mimetic peptides containing 1,3-dioxane” (2015)",
  "note": "Structures can show the parent of a compound that is named as a salt.",
  "data": [
    {"system": "Mus musculus", "assay": "Antiinflammatory activity against ICR mouse ear edema model assessed as inhibition of xylene-induced edema at 100 mg/kg, po administered 30 mins prior to xylene challenge measured after 2 hrs relative to vehicle-treated control", "format": "functional", "method_in_brief": "(§1)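 Male ICR mice (18-20 g), 12/12 h light/dark, free food and water, acclimated 1 day; groups of twelve. Test agents were given by oral gavage as suspensions in 0.5% CMC, with CMC alone as vehicle control, 30 min before xylene was applied to both surfaces of the right ear; the left ear served as control. At 2 h, mice were decapitated and 8.0 mm ear biopsies were punched and weighed; edema = right minus left weight.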", "units": {"inhibition in vivo at 100 mg/kg": "%"}, "values": [
      {"smiles": "CC(=O)Oc1ccccc1C(=O)O", "note": "[ASPIRIN]", "inhibition in vivo at 100 mg/kg": 89.5}
    ]},
    {"system": "Mus musculus", "assay": "Antiinflammatory activity against ICR mouse ear edema model assessed as inhibition of xylene-induced edema at 1 umol/kg, po administered 30 mins prior to xylene challenge measured after 2 hrs relative to vehicle-treated control", "format": "functional", "method_in_brief": "as §1", "units": {"inhibition in vivo at 1 µmol/kg": "%"}, "values": [
      {"smiles": "CC[C@H](C)[C@H](NCCC1OCC(C)(C)CO1)C(=O)N[C@H]1C(O)O[C@H](CO)[C@@H](O)[C@@H]1O", "note": "(some centres not stated)", "inhibition in vivo at 1 µmol/kg": 70.8}
    ]},
    {"system": "Mus musculus", "assay": "Antiinflammatory activity against ICR mouse ear edema model assessed as inhibition of xylene-induced edema at 10 umol/kg, po administered 30 mins prior to xylene challenge measured after 2 hrs relative to vehicle-treated control", "format": "functional", "method_in_brief": "as §1", "units": {"inhibition in vivo at 10 µmol/kg": "%"}, "values": [
      {"smiles": "CC[C@H](C)[C@H](NCCC1OCC(C)(C)CO1)C(=O)N[C@H]1[C@@H](OCc2ccccc2)O[C@H](COCc2ccccc2)[C@@H](OCc2ccccc2)[C@@H]1OCc1ccccc1", "inhibition in vivo at 10 µmol/kg": 81.6},
      {"smiles": "CC1(C)COC(CCN[C@@H](Cc2ccccc2)C(=O)N[C@H]2[C@@H](OCc3ccccc3)O[C@H](COCc3ccccc3)[C@@H](OCc3ccccc3)[C@@H]2OCc2ccccc2)OC1", "inhibition in vivo at 10 µmol/kg": 87.1},
      {"smiles": "CC(C)[C@H](NCCC1OCC(C)(C)CO1)C(=O)N[C@H]1[C@@H](OCc2ccccc2)O[C@H](COCc2ccccc2)[C@@H](OCc2ccccc2)[C@@H]1OCc1ccccc1", "inhibition in vivo at 10 µmol/kg": 86.2},
      {"smiles": "C[C@H](NCCC1OCC(C)(C)CO1)C(=O)N[C@H]1[C@@H](OCc2ccccc2)O[C@H](COCc2ccccc2)[C@@H](OCc2ccccc2)[C@@H]1OCc1ccccc1", "inhibition in vivo at 10 µmol/kg": 90.3},
      {"smiles": "CC1(C)COC(CCN[C@@H](Cc2c[nH]c3ccccc23)C(=O)N[C@H]2[C@@H](OCc3ccccc3)O[C@H](COCc3ccccc3)[C@@H](OCc3ccccc3)[C@@H]2OCc2ccccc2)OC1", "inhibition in vivo at 10 µmol/kg": 80.1},
      {"smiles": "CC(C)C[C@H](NCCC1OCC(C)(C)CO1)C(=O)N[C@H]1[C@@H](OCc2ccccc2)O[C@H](COCc2ccccc2)[C@@H](OCc2ccccc2)[C@@H]1OCc1ccccc1", "inhibition in vivo at 10 µmol/kg": 76.7},
      {"smiles": "CC[C@H](C)[C@H](NCCC1OCC(C)(C)CO1)C(=O)N[C@H]1[C@@H](OC(C)=O)O[C@H](COC(C)=O)[C@@H](OC(C)=O)[C@@H]1OC(C)=O", "inhibition in vivo at 10 µmol/kg": 79.8},
      {"smiles": "CC(=O)OC[C@H]1O[C@H](OC(C)=O)[C@H](NC(=O)[C@H](Cc2ccccc2)NCCC2OCC(C)(C)CO2)[C@@H](OC(C)=O)[C@@H]1OC(C)=O", "inhibition in vivo at 10 µmol/kg": 86.8},
      {"smiles": "CC(=O)OC[C@H]1O[C@H](OC(C)=O)[C@H](NC(=O)[C@@H](NCCC2OCC(C)(C)CO2)C(C)C)[C@@H](OC(C)=O)[C@@H]1OC(C)=O", "inhibition in vivo at 10 µmol/kg": 70.6},
      {"smiles": "CC(=O)OC[C@H]1O[C@H](OC(C)=O)[C@H](NC(=O)[C@H](C)NCCC2OCC(C)(C)CO2)[C@@H](OC(C)=O)[C@@H]1OC(C)=O", "inhibition in vivo at 10 µmol/kg": 84.2},
      {"smiles": "CC(=O)OC[C@H]1O[C@H](OC(C)=O)[C@H](NC(=O)[C@H](Cc2c[nH]c3ccccc23)NCCC2OCC(C)(C)CO2)[C@@H](OC(C)=O)[C@@H]1OC(C)=O", "inhibition in vivo at 10 µmol/kg": 80.7},
      {"smiles": "CC(=O)OC[C@H]1O[C@H](OC(C)=O)[C@H](NC(=O)[C@H](CC(C)C)NCCC2OCC(C)(C)CO2)[C@@H](OC(C)=O)[C@@H]1OC(C)=O", "inhibition in vivo at 10 µmol/kg": 86.6},
      {"smiles": "CC[C@H](C)[C@H](NCCC1OCC(C)(C)CO1)C(=O)N[C@H]1C(O)O[C@H](CO)[C@@H](O)[C@@H]1O", "note": "(some centres not stated)", "inhibition in vivo at 10 µmol/kg": 88.7},
      {"smiles": "CC1(C)COC(CCN[C@@H](Cc2ccccc2)C(=O)N[C@H]2C(O)O[C@H](CO)[C@@H](O)[C@@H]2O)OC1", "note": "(some centres not stated)", "inhibition in vivo at 10 µmol/kg": 81.9},
      {"smiles": "CC(C)[C@H](NCCC1OCC(C)(C)CO1)C(=O)N[C@H]1C(O)O[C@H](CO)[C@@H](O)[C@@H]1O", "note": "(some centres not stated)", "inhibition in vivo at 10 µmol/kg": 85.1},
      {"smiles": "C[C@H](NCCC1OCC(C)(C)CO1)C(=O)N[C@H]1C(O)O[C@H](CO)[C@@H](O)[C@@H]1O", "note": "(some centres not stated)", "inhibition in vivo at 10 µmol/kg": 86.8},
      {"smiles": "CC1(C)COC(CCN[C@@H](Cc2c[nH]c3ccccc23)C(=O)N[C@H]2C(O)O[C@H](CO)[C@@H](O)[C@@H]2O)OC1", "note": "(some centres not stated)", "inhibition in vivo at 10 µmol/kg": 80.3},
      {"smiles": "CC(C)C[C@H](NCCC1OCC(C)(C)CO1)C(=O)N[C@H]1C(O)O[C@H](CO)[C@@H](O)[C@@H]1O", "note": "(some centres not stated)", "inhibition in vivo at 10 µmol/kg": 81.8},
      {"smiles": "N[C@H]1C(O)O[C@H](CO)[C@@H](O)[C@@H]1O", "note": "(some centres not stated) [GLUCOSAMINE HYDROCHLORIDE]", "inhibition in vivo at 10 µmol/kg": 64.3}
    ]},
    {"system": "Mus musculus", "assay": "Antiinflammatory activity against ICR mouse ear edema model assessed as inhibition of xylene-induced edema at 0.1 umol/kg, po administered 30 mins prior to xylene challenge measured after 2 hrs relative to vehicle-treated control", "format": "functional", "method_in_brief": "as §1", "units": {"inhibition in vivo at 0.1 µmol/kg": "%"}, "values": [
      {"smiles": "CC[C@H](C)[C@H](NCCC1OCC(C)(C)CO1)C(=O)N[C@H]1C(O)O[C@H](CO)[C@@H](O)[C@@H]1O", "note": "(some centres not stated)", "inhibition in vivo at 0.1 µmol/kg": 44.3}
    ]}
  ]
}
